Screening results (PubChem)
In the library only some 1.4% were active in any assay of this set; here they are far more common.
FXIa inh 1536 – inhibitors of human coagulation factor XIa | P03951 | purified FXIa, Boc-Glu-Ala-Arg-AMC fluorogenic substrate | inhibition, % at 5 µM | 220,000 compounds, 0.14% hits | AID 798;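 active means inhibition of at least 40%; inactive means inhibition below 40%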;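 further: fluorescence of freed AMC excited at 355 nm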
FXIIa inh 1536 – inhibitors of human coagulation factor XIIa | AID 800 | purified FXIIa, Boc-QGR-AMC fluorogenic substrate, 2 h | inhibition, % at 5 µM | P00748 | 220,000 compounds, 0.3% hits; in the data active means inhibition above about 40%
thrombin 1536 – blocks human thrombin protease activity; alpha-thrombin, Boc-VPR-AMC fluorogenic substrate cleavage; AID 1046; inhibition, % at 5 µM; P00734; 220,000 compounds, 0.26% hits;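 active means inhibition at or above 40%; inactive means inhibition below 40%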
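Test system: human alpha-thrombin protein / Dosing: one concentration per compound, 5 µM, with 0.2% DMSO / Medium: pH 7.5 Tris-saline with Tween 20 / Benchmarks: no-compound enzyme wells and no-enzyme blanks / Read-out basis: percent inhibition of thrombin substrate cleavage / Timing: reaction at room temperature / Measured by: fluorescence, ex 355 nm, em 460 nm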
KLK5 inh – inhibitors of human kallikrein 5; recombinant hK5, fluorogenic AMC substrate cleavage; inhibition, % at 5 µM; AID 873; 210,000 compounds, 0.59% hits;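 active means inhibition of 40% or more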
Target sequence (Q9Y337 67-293 limits assumed): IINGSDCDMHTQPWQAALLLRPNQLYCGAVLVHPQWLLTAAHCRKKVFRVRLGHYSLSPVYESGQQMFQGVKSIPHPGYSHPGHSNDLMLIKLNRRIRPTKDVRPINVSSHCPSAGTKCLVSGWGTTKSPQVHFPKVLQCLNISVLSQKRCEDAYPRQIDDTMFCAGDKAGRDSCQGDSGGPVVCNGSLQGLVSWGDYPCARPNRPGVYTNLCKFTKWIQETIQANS
m-calpain inh – calpain II (pig) inhibition; inhibition, % at 16 µM; 220,000 compounds, 0.37% hits; AID 1236; purified calpain II, fluorogenic peptide substrate, 30 min;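 active means inhibition above about 50%, limit read from the data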
Each line names hits and unclear results; the compound was inactive in the other large screens.

CC(=O)Nc1ccc(NC(=O)C2CCCN2C(=O)Nc2ccc(F)c([N+](=O)[O-])c2)cc1 (centres undefined)	none
Cc1ccc(C)c(NC(=O)Cn2nnc(C(=O)Nc3c(C)cccc3C)c2N)c1	KLK5 inh 52
Cc1ccc(NC(=O)CN(C)CC(=O)Nc2ccccc2-c2ccccc2)cc1	none
CCOc1ccccc1OCCCC(=O)N(C)CC(=O)Nc1cc(C)ccc1C	none
CS(=O)(=O)NN1C(=O)c2ccccc2NC1c1c[nH]c2ccccc12 (centres undefined)	none
Cn1c(NCc2ccco2)nc2c1c(=O)n(Cc1ccc(Br)cc1)c(=O)n2C	m-calpain inh 71.0
CCN(CC)CCN1C(=O)c2ccccc2NC1c1ccccc1F (centres undefined)	KLK5 inh 41
CCS(=O)(=O)N1CCC(N2CCC(C)CC2)CC1	none
Cc1ccccc1NC(=O)CCC(=O)OCC(=O)c1cccc([N+](=O)[O-])c1	none
Cc1cc(N2CCN(c3ccccc3)CC2)nc(-c2ccccc2)n1	thrombin 1536 83, KLK5 inh 65
COc1ccc2nc3ccccc3nc2c1N	FXIIa inh 1536 43.5
CC(C)C1Cc2c(C#N)c(N)n(C)c(=S)c2CO1 (centres undefined)	KLK5 inh 53
COc1ccccc1/C=C/C(=O)NCC(=O)n1nc(C)cc1C	none
CC1=CC2=NC(=O)/C(=C\c3cccn3CCOc3cc(C)cc(C)c3)C(=N)N2O1	m-calpain inh 88
COC(=O)c1ccccc1NC(=O)C1CC(=O)N(c2ccccc2)C1 (centres undefined)	none
Cc1cc2sc3ccccc3c(=O)c2c(C)c1O	none
COC(=O)c1sccc1NC(=S)N1CCN(c2cc(C)ccc2C)CC1	none
COc1ccc(C2CC(c3c(-c4ccccc4)c4cc(Cl)ccc4[nH]c3=O)=NN2S(C)(=O)=O)cc1 (centres undefined)	none
O=C(NCc1ccco1)c1c[nH]c2ccc(S(=O)(=O)N3CCOCC3)cc2c1=O	thrombin 1536 74
O=C(Nc1scc(-c2ccccc2)c1C(=O)O)c1ccco1	thrombin 1536 50, KLK5 inh 59
O=C(Oc1ccc(Cl)c2cccnc12)C12CC3CC(CC(C3)C1)C2	m-calpain inh 56.3
CCN(CC(=O)Nc1cccc(OC)c1)c1ncnc2sc(C)c(C)c12	none
Cc1ccc(NC(=O)C2CCCN(S(=O)(=O)c3cnc[nH]3)C2)cc1F (centres undefined)	KLK5 inh 71
CSc1nc(N(C)CCO)c2sc3nc(-c4ccco4)c4c(c3c2n1)CCC4	none
C=CCNc1cc(N2CCCC2)ccc1[N+](=O)[O-]	none
N#C/C(=C\c1cccnc1)c1nc2ccccc2[nH]1	FXIa inh 1536 63.1
Fc1ccccc1COc1ccc(Br)cc1CNCc1ccncc1	m-calpain inh 57
CCCCCN1C(=O)Cn2c(nc3ccccc3c2=O)C1C (centres undefined)	none
CSc1nc(-c2ccccc2)nc(N2CCOCC2)c1C(C)=O	thrombin 1536 50
NS(=O)(=O)c1ccc(NC(=O)COC(=O)CCc2ccc(S(=O)(=O)N3CCOCC3)cc2)cc1	none
CCOC(=O)C1(Cc2ccc(Cl)cc2)CCN(C(=O)c2cc(C)nc(C)n2)CC1	none
CC(=O)NS(=O)(=O)c1ccc(NC(=S)NC(=O)c2ccco2)cc1	FXIIa inh 1536 43
CCOc1ccccc1/C=C(/NC(=O)c1ccccc1)C(=O)NCC(=O)O	KLK5 inh 47.4
COc1ccc(CNC(=O)c2cc(-c3ccncc3)nc3c(C)cc(C)cc23)cc1OC	none
CCCc1nc2ccc(NC(=O)NCCC(=O)OCC)cc2c(=O)n1Cc1cccc(Cl)c1	none
O=S(=O)(Nc1cccc(-c2ccc3nncn3n2)c1)c1ccc(Cl)s1	none
CCOC(=O)C1C(C(=O)Nc2cccc(C(F)(F)F)c2)C1C(=O)NC(C)C (centres undefined)	KLK5 inh 53.2
COc1ccccc1N(Cc1ccccc1)S(=O)(=O)c1cc(C(=O)O)ccc1Cl	none
CCN(CC)Cc1ccccc1Sc1ccccc1	thrombin 1536 44, KLK5 inh 44
O=C(CNC(=O)c1ccccc1)NCC(=O)OCC(=O)c1ccc(F)cc1	KLK5 inh 80.4
CC1CCN(c2ccc(C(=O)O)cc2NS(=O)(=O)c2ccc(Br)cc2)CC1	none
Cc1ccc(C(=O)NCC(=O)OC(C)C(=O)Nc2ccc(N3CCOCC3)cc2)s1 (centres undefined)	FXIa inh 1536 44, FXIIa inh 1536 82, KLK5 inh 77
COc1cccc(Cc2n[nH]c(=S)n2Cc2ccco2)c1	none
COc1cc(C(=O)ON=C2C=C(C)C(=O)C(C)=C2)cc(OC)c1OC	FXIIa inh 1536 90
CC(OC(=O)C1=Cc2ccccc2OC1)C(=O)NC(C)(C)C (centres undefined)	none
Cc1nc(C)c(NC(=O)N2CCc3ccccc32)cc1NC(=O)N1CCc2ccccc21	KLK5 inh 75.7
CCOC(=O)N1CCC(NS(=O)(=O)c2ccc(NC(C)=O)c(Cl)c2)CC1	none
Cn1c(C2=C(O)CN(Cc3ccccc3)C2=N)nc2ccccc21	none
CC(=O)c1cccc(NC(=O)c2csc(-n3nc(C)cc3C(F)(F)F)n2)c1	KLK5 inh 56
CCc1c(C)nc2ncnn2c1N1CCC(C(=O)Nc2ccc(C)cc2)CC1	none
Cc1ccsc1/C=N/NC(=O)C1C(=O)NCC1c1ccccc1 (centres undefined)	none
CCCCC(=O)C1=C(N2CCCC2)CC(C)(C)CC1=O	none
Cc1ccc(CNC(=O)CSc2nc3ccsc3c(=O)n2NC(=O)c2ccccc2)cc1	none
c1ccc(N2CCN(c3ncnc4scc(-c5cccs5)c34)CC2)cc1	m-calpain inh 54
O=C(NCCc1ccc2c(c1)OCCO2)c1ccc([N+](=O)[O-])cc1Cl	KLK5 inh 40
O=C(Nc1nnc(-c2ccccc2SCc2ccccc2F)s1)Nc1ccccc1F	m-calpain inh 51
COc1ccc(C2=[N+](C)CCn3cccc32)c(OC)c1	FXIIa inh 1536 69
CCOC(=O)CSc1nnc(CNC(=O)c2ccc(S(=O)(=O)N3CCOCC3)cc2)n1C	none
O=C(c1ccco1)N1CCN(c2ncnc3scc(-c4cccs4)c23)CC1	none
Cc1ccc2nc(NC(=O)CSCC(=O)OCC(=O)c3ccc(Br)cc3)sc2c1	thrombin 1536 92
O=C(CCC(=O)N/N=C/c1ccc(Br)s1)NCc1ccccc1	FXIIa inh 1536 44
CC1=CC2=C(OC1N(C)C)c1cccc3cccc(c13)C2=O (centres undefined)	KLK5 inh 50
COc1ccccc1NC(=O)N(Cc1ccco1)Cc1cc2cccc(C)c2[nH]c1=O	none
COc1ccccc1C(=O)Nc1ccc(S(=O)(=O)NC2=NCCCCC2)cc1	KLK5 inh 52
CCC(=O)Nc1ccc(NC(=O)CSc2nnnn2CC)cc1C	KLK5 inh 72.5
COCCn1c(-c2ccc(OC)cc2)cnc1SCC(=O)Nc1cccc2ccccc12	none
CCCC(=O)Nc1cc(C(=O)O)ccc1S(=O)(=O)c1ccc(Cl)cc1	none
CCN(CC)C(=O)CSc1ccccc1N	KLK5 inh 47
O=C(Cc1cn(Cc2cccc(Cl)c2)c2ccccc12)N1CCCC1	m-calpain inh 52
CC1(C)C(=O)N(OCc2ccccc2)C(C)(C)C(=O)N1OCc1ccccc1	none
CC(=O)N1CCC(N2CCN(c3ccccc3F)CC2)CC1	FXIIa inh 1536 60
